Assay results from different studies.
Compare with care: the assays were run in different laboratories.
Target: Dual specificity mitogen-activated protein kinase kinase 1 (MAP2K1, Homo sapiens, UniProt Q02750)

With `Cc1ccc(NC(=O)c2ccnc(C(F)(F)F)c2)cc1-c1cc(OCCO)nc(N2CCOCC2)c1` the remaining binding was 86% (binding; competition with immobilised ligand; 1 µM).
`N#Cc1ccc(NC(=O)Nc2ccccc2)cc1` gave a remaining binding of 66% (cell-free assay; competition with immobilised ligand; 25 µM).
For `CO[C@@H]1[C@H](N(C)C(=O)c2ccccc2)C[C@H]2O[C@]1(C)n1c3ccccc3c3c4c(c5c6ccccc6n2c5c31)C(=O)NC4`, the inhibition was 30% (enzyme activity; inhibitor; 1 µM).
For `Cc1cc(O)c(-c2ccc([C@@H](C)CN(C)C)cc2)c2c1[nH]c(=O)c1sccc12`, the inhibition was 8.68% (enzyme activity; inhibitor; 0.1 µM).
`COc1ccc2oc(-c3ccc4nc(N)oc4c3)c/c(=N\c3ccccc3NC(=O)CCN)c2c1` has a remaining binding of 102% (binding; 1 µM).
`CCCCC(=O)Nc1ccc(-c2ccc3ncn(CCC)c(=O)c3c2)cn1` has a remaining binding of 52% (binding; competition with immobilised ligand; 0.5 µM).
`C=CC(=O)N1CCC[C@@H](n2nc(-c3ccc(Oc4ccccc4)cc3)c3c(N)ncnc32)C1` has an inhibition of 84% (enzyme activity; inhibitor; 1 µM).
The remaining binding of `COc1ccc2[nH]c3c4[nH]c5ccc(OC)cc5c4c4c(c3c2c1)C(=O)NC4=O` is reported as 70% (binding; competition with immobilised ligand; 1 µM).
